The source of these data is ChEMBL document CHEMBL1773031, “Maklamicin, an antibacterial polyketide from an endophytic Micromonospora sp” (J Nat Prod, 2011).

In brackets after ≈: the same amount, converted by molar mass.

The subject of experiment [1] is Bacillus cereus. The experiment in a line: Antimicrobial activity against Bacillus cereus NBRC 15305 after 20 hrs by microplate reader assay. Type of experiment: functional. The conditions noted are these: NBRC 15305, 20 h. The essentials: (§1)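 Grown in Mueller Hinton broth on a reciprocal shaker for 20 h at 30 °C, then pelleted and resuspended in saline at 1 × 10^5 cells/mL. The suspension was mixed into fresh broth in 96-well plates with test sample in DMSO. Plates were incubated for 20 h at 30 °C, and growth was read as absorbance at 650 nm.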

In experiment [2] the test system is Enterococcus faecalis. The experiment in a line: Antimicrobial activity against Enterococcus faecalis NBRC 100480 after 20 hrs by microplate reader assay. Type of experiment: functional. The conditions noted are these: NBRC 100480, 20 h. The procedure, abridged: as §1
Experiment [3] concerns Escherichia coli. The experiment is described as follows: Antimicrobial activity against Escherichia coli NIH-JC2 after 20 hrs by microplate reader assay. Type of experiment: functional. The conditions noted are these: NIH-JC2, 20 h. The essentials:
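The E. coli preculture was grown in Mueller Hinton broth, shaken for 20 h at 30 °C, centrifuged and suspended in saline at 1 × 10^5 cells/mL. The suspension was combined in broth with sample dissolved in DMSO. Incubation was 20 h at 37 °C, with absorbance at 650 nm read on a microplate reader.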

Experiment [4] concerns Micrococcus luteus. The experiment in a line: Antimicrobial activity against Micrococcus luteus ATCC 9343 after 20 hrs by microplate reader assay. Type of experiment: functional. Conditions: ATCC 9343, 20 h. The procedure, abridged:
as §1

In experiment [5] the test system is Bacillus subtilis. The experiment is described as follows: Antimicrobial activity against Bacillus subtilis PCI219 after 20 hrs by microplate reader assay. Type of experiment: functional. The conditions noted are these: PCI219, 20 h. The procedure, abridged: as §1
For experiment [6], the system named is Staphylococcus aureus. The experiment is described as follows: Antimicrobial activity against Staphylococcus aureus IFO 12732 after 20 hrs by microplate reader assay. The conditions noted are these: IFO 12732, 20 h. Type of experiment: functional. The essentials: as §1
The subject of experiment [7] is Candida albicans. The experiment in a line: Antimicrobial activity against Candida albicans IFO 1594 after 20 hrs by microplate reader assay. The conditions noted are these: IFO 1594, 20 h. Type of experiment: functional. The procedure, abridged: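 Yeast Nitrogen Base supplemented with 2% glucose was the medium. Cells were shaken for 20 h at 30 °C, pelleted and resuspended in saline at 1 × 10^5 cells/mL. They were mixed in medium with DMSO sample solution in 96-well plates and incubated for 20 h at 30 °C. Growth was measured as absorbance at 650 nm.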

The subject of experiment [8] is MCF7. The experiment is described as follows: Cytotoxicity against human MCF7 cells after 48 hrs by MTT assay. Type of experiment: functional, cell-based. Conditions: MCF7, 48 h.
The test system of experiment [9] is HeLa. The experiment is described as follows: Cytotoxicity against human HeLa cells after 48 hrs by MTT assay. Type of experiment: functional, cell-based.

In general, MIC refers to the least concentration at which growth counts as inhibited. As to `CN(C)[C@@H]1C(O)=C(C(N)=O)C(=O)[C@@]2(O)C(O)=C3C(=O)c4c(O)cccc4[C@@](C)(O)[C@H]3C[C@@H]12.Cl` [TETRACYCLINE HYDROCHLORIDE], the MIC in [1] amounted to 1.5 µg/mL; in [2], 0.2 µg/mL; in [3], 0.8 µg/mL; in experiment [4] it was 0.1 µg/mL; in [5] it was 0.05 µg/mL; in experiment [6], 0.05 µg/mL.
One may read the IC50 as the concentration at which inhibition is half-maximal. For the compound `C[C@H]1CC[C@@H]2[C@H](C=C[C@H]3[C@H](C)/C=C/C[C@]4(C)C=C(CO)[C@H](C[C@@H](C)O)C[C@]45OC(=O)C(=C5O)C(=O)[C@@]23C)C1` [MAKLAMICIN], the MIC in [7] is 50 µg/mL (≈ 95.3 µM); in experiment [1] it was 6.5 µg/mL (≈ 12.4 µM); in experiment [2] it was 13 µg/mL (≈ 24.8 µM); in experiment [3], more than 50 µg/mL; in experiment [4], 0.2 µg/mL (≈ 0.381 µM); in experiment [5], 1.7 µg/mL (≈ 3.24 µM). The same compound yielded an MIC in experiment [6] of 13 µg/mL (≈ 24.8 µM). Besides, the IC50 in [8] amounted to 34 µM; in experiment [9], 17 µM.
